Calls of active or inactive are those of the source. The calls are words filed in the database; no cut-off is given here.
Experiments:
[1] = test system: Mus musculus; test: Anticonvulsant activity in ip dosed albino CF-1 mouse assessed as dose required to protect against maximal electroshock-induced seizures after 0.5 hrs; format: functional
How it was run: (§1)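 Male CF-1 mice (18–25 g), i.p. in 0.5% methyl cellulose at 30, 100 and 300 mg/kg; MES: 60 Hz, 50 mA, 0.2 s through tetracaine-primed corneal electrodes; protection = abolished hind limb tonic extension. Value given as minimum dose active in half or more of mice.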

[2] = test system: Mus musculus; test: Anticonvulsant activity in ip dosed albino CF-1 mouse assessed as dose required to protect against maximal electroshock-induced seizures after 2 hrs; format: functional; how it was run: as §1
[3] = test system: Mus musculus; test: Anticonvulsant activity in ip dosed albino CF-1 mouse assessed as dose required to protect against maximal electroshock-induced seizures after 4 hrs; format: functional; how it was run: as §1
[4] = test system: Mus musculus; test: Anticonvulsant activity in albino CF-1 mouse assessed as protection against subcutaneous metrazol-induced seizures at 300 mg/kg, ip after 0.5 hrs; format: functional, organism-based; parameters: dose 300 mg/kg
How it was run: (§2)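 Male CF-1 mice, i.p. at 30, 100, 300 mg/kg in 0.5% methyl cellulose; metrazol dose convulsing 97% of animals injected s.c. in midline neck fold, mice isolated and watched 30 min; protected if no 3–5 s clonic spasm episode of limbs, jaws or vibrissae.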

[5] = test system: Mus musculus; test: Anticonvulsant activity in albino CF-1 mouse assessed as protection against subcutaneous metrazol-induced seizures at 300 mg/kg, ip after 4 hrs; format: functional, organism-based; parameters: dose 300 mg/kg; how it was run: as §2
[6] = test system: Mus musculus; test: Neurotoxicity in ip dosed albino CF-1 mouse assessed as dose required to cause motor impairment after 0.5 hrs by rotarod test; format: toxicity, organism-based; conditions: in vivo
How it was run: (§3)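 Minimal motor impairment in male CF-1 mice by rotorod after i.p. dosing; toxic if animal falls off rotating rod 3 times within 1 min. Screen doses 30, 100, 300 mg/kg; quantitative TD50 (95% confidence interval) determined at time of peak effect.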

[7] = test system: Mus musculus; test: Neurotoxicity in ip dosed albino CF-1 mouse assessed as dose required to cause motor impairment after 4 hrs by rotarod test; format: toxicity, organism-based; conditions: in vivo; how it was run: as §3

Q: Which Activity [1] does the source give for `O=C1NC(=O)C(c2ccccc2)(c2ccccc2)N1` [PHENYTOIN] here?
A: 30 mg/kg

Q: What about the Activity [2] of the same compound?
A: 30 mg/kg

Q: What about the Activity [3] of the same compound?
A: 30 mg/kg

Q: What about the Activity [4] of the same compound?
A: inactive

Q: And the Activity [5]?
A: inactive

Q: What about the Activity [6] of the same compound?
A: 100 mg/kg

Q: And the Activity [7]?
A: 100 mg/kg
